According to PMC5299035 (Drug development research, 2016):

Key:
Format in all cases: cell-based
mouse Fpr1 = biological target: T1, mouse Fpr1 (Mus musculus, UniProt P33766); assay: Ca2+ mobilization assay in mFpr1-RBL cells; conditions: for Ca2+ flux mFpr1-RBL efficacy: % of the response induced by 10 nM WKYMVm; for Ca2+ flux mFpr1-RBL EC50: RBL cells transfected with mouse Fpr1, N.A. = no activity
T1 sequence (P33766 1-364): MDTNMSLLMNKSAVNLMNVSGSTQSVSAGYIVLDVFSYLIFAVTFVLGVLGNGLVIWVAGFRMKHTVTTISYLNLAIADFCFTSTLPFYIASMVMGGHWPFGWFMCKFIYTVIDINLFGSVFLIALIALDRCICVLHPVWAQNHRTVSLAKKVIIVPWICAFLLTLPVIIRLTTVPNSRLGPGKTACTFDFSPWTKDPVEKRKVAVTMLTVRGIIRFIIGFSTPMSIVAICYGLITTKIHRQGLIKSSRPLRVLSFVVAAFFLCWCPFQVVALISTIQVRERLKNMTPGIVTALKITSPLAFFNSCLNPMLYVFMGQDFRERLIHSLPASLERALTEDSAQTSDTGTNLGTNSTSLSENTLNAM
In short: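 RBL-2H3 rat basophilic leukemia cells transfected with mouse Fpr1 were kept in DMEM with 20% FBS and G418 250 μg/ml. Cells were dye-loaded with Fluo-4 AM (1.25 μg/mL final) for 30 min at 37 °C and plated at 2 × 10^5/well in HBSS+. Fluorescence (485/538 nm) was followed every 5 s for 240 s at room temperature. Peak over baseline was normalised, and EC50 was taken by 5-6-point nonlinear regression, averaged from three independent experiments.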

human neutrophils = assay: Ca2+ mobilization assay in human neutrophils; conditions: for Ca2+ flux human neutrophils efficacy: % of the response induced by 5 nM fMLF; for EC50: Homo sapiens, Neutrophil, read-out: Ca2+ flux human neutrophils EC50
In short: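 Neutrophils from healthy donors were purified by dextran sedimentation, Histopaque 1077 gradient and hypotonic red-cell lysis (>95% pure, >98% viable). After Fluo-4 AM loading (1.25 μg/mL final, 30 min, 37 °C, dark), cells were seeded at 2 × 10^5/well in HBSS with Ca2+/Mg2+. Fluorescence (485/538 nm) was tracked every 5 s for 240 s at room temperature. Maximum change over baseline was normalised, and EC50 came from a 5-6-point nonlinear fit.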

FPR3 = biological target: T2, FPR3 (Homo sapiens, UniProt P25089); assay: Ca2+ mobilization assay in FPR3-HL60 cells; conditions: for Ca2+ flux FPR3-HL60 efficacy: % of the response induced by 10 nM WKYMVm; for Emax: read-out: Ca2+ flux FPR3-HL60 efficacy
T2 sequence (P25089 1-353): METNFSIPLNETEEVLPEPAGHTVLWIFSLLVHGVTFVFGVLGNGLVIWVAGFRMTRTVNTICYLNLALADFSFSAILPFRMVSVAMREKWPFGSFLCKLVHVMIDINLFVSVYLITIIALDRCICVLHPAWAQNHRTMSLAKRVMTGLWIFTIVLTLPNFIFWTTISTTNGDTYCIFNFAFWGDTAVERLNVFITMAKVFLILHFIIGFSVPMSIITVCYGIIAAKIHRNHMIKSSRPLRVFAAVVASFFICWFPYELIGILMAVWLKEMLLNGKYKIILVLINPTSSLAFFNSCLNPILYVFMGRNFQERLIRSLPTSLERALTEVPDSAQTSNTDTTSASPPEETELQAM
In short: (§1)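 FPR2- or FPR3-transfected HL60 cells were grown in RPMI 1640 with 10% heat-inactivated FCS and G418 1 mg/mL. Cells were loaded with Fluo-4 AM (1.25 μg/mL final) for 30 min at 37 °C in the dark, washed, and seeded at 2 × 10^5 cells/well in HBSS+. Fluorescence (ex 485/em 538 nm) was read every 5 s for 240 s at room temperature. Peak rise over baseline was normalised to the reference agonist. EC50 came from 5-6-point nonlinear regression over three independent experiments.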

FPR2 = biological target: T3, FPR2 (Homo sapiens, UniProt P25090); assay: Ca2+ mobilization assay in FPR2-HL60 cells; conditions: for Ca2+ flux FPR2-HL60 efficacy: % of the response induced by 5 nM WKYMVm; for Emax: read-out: Ca2+ flux FPR2-HL60 efficacy
T3 sequence (P25090 1-351): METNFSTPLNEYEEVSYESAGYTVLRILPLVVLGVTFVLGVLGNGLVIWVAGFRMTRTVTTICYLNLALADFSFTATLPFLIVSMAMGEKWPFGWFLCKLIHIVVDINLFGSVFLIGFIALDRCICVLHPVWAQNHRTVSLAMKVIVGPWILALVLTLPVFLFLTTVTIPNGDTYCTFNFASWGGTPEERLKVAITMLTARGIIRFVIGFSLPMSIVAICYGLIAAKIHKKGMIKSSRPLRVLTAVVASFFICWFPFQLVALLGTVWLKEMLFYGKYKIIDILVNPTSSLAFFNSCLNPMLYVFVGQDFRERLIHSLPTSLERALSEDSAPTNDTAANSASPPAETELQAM
In short: as §1

FPR1 = biological target: T4, FPR1 (Homo sapiens, UniProt P21462); assay: Ca2+ mobilization assay in FPR1-HL60 cells; conditions: for Ca2+ flux FPR1-HL60 efficacy: % of the response induced by 5 nM fMLF; for Emax: read-out: Ca2+ flux FPR1-HL60 efficacy
T4 sequence (P21462 1-350): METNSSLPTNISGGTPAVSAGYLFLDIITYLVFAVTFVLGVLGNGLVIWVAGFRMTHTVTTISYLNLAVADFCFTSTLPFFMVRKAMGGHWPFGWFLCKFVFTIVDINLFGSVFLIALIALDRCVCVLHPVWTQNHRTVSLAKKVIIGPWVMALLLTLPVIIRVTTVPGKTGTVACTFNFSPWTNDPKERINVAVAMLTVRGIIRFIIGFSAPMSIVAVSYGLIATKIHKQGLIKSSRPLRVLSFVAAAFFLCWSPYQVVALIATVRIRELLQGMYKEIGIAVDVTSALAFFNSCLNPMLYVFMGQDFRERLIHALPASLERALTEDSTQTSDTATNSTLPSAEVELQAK
In short: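 FPR1-transfected HL60 cells were grown in RPMI 1640 with 10% heat-inactivated FCS, 10 mM HEPES and G418 (1 mg/mL). Cells were loaded with Fluo-4 AM (1.25 μg/mL final) for 30 min at 37 °C in the dark, then washed and seeded in HBSS+ at 2 × 10^5 cells/well. Fluorescence (485/538 nm) was read every 5 s for 240 s at room temperature after compound addition. Peak rise over baseline was set against 5 nM fMLF (100%). EC50 came from nonlinear regression of 5-6-point curves, mean of three independent experiments. No activity meant no response within 2 min (limits: efficacy >20%, EC50 <50 μM).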

mouse Fpr2 = biological target: T5, mouse Fpr2 (Mus musculus, UniProt O88536); assay: Ca2+ mobilization assay in mFpr2-RBL cells; conditions: for Ca2+ flux mFpr2-RBL efficacy: % of the response induced by 10 nM WKYMVm; for Ca2+ flux mFpr2-RBL EC50: RBL cells transfected with mouse Fpr2, N.A. = no activity
T5 sequence (O88536 1-351): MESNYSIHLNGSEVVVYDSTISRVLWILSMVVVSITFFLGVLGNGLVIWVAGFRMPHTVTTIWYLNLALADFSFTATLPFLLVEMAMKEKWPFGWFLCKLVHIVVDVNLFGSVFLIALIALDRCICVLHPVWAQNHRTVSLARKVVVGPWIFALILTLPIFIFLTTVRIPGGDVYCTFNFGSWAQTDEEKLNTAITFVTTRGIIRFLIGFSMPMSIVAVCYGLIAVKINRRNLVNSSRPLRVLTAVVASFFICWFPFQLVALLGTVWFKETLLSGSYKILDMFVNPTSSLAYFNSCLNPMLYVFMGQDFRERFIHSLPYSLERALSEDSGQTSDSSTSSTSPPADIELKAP
In short: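 RBL-2H3 cells stably expressing mouse Fpr2 were grown in DMEM with 20% FBS, 10 mM HEPES and G418 (250 μg/ml). Fluo-4 AM (1.25 μg/mL final) was loaded for 30 min at 37 °C in the dark. Cells were seeded in HBSS+ at 2 × 10^5 cells/well, and fluorescence (485/538 nm) was read every 5 s for 240 s at room temperature. Peak rise was normalized to 10 nM WKYMVm (100%). EC50 came from nonlinear regression of 5-6-point curves over three independent experiments.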

mouse neutrophils = assay: Ca2+ mobilization assay in mouse neutrophils; conditions: for Ca2+ flux mouse neutrophils efficacy: % of the response induced by 10 nM WKYMVm; for Ca2+ flux mouse neutrophils EC50: N.A. = no activity (no response during first 2 min)
In short: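 Bone marrow was flushed from BALB/c mouse tibias and femurs and separated on a Percoll gradient (45/50/55/62/81%, 1600g, 30 min, 10 °C). Red cells were removed over Histopaque 1119. Neutrophils were loaded with Fluo-4 AM (1.25 μg/mL final) for 30 min at 37 °C, seeded in HBSS+ at 2 × 10^5 cells/well, and read at 485/538 nm every 5 s for 240 s at room temperature. Responses were normalized to 10 nM WKYMVm. EC50 came from nonlinear regression of 5-6-point curves, three experiments.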

Row | Ca2+ flux mFpr1-RBL efficacy (mouse Fpr1) [%] | Ca2+ flux FPR3-HL60 efficacy (FPR3) [%] | Ca2+ flux FPR2-HL60 efficacy (FPR2) [%] | Ca2+ flux FPR1-HL60 efficacy (FPR1) [%] | Ca2+ flux mFpr2-RBL efficacy (mouse Fpr2) [%] | Ca2+ flux mFpr1-RBL EC50 (mouse Fpr1) | EC50 (human neutrophils) [nM] | EC50 (FPR3) [nM] | Emax (FPR3) [%] | Ca2+ flux mFpr2-RBL EC50 (mouse Fpr2) | Ca2+ flux mouse neutrophils EC50 (mouse neutrophils) | Emax (FPR2) [%] | Emax (FPR1) [%] | EC50 (mouse Fpr2) [µM] | Structure (SMILES) | Ca2+ flux human neutrophils efficacy (human neutrophils) [%] | Ca2+ flux mouse neutrophils efficacy (mouse neutrophils) [%]
1 | – | – | – | – | – | complete inactivity | 6 ± 2 | 40 ± 11 | 165 | complete inactivity | complete inactivity | 80 | 85 | – | COc1cccc(Cc2c(C)c(C)nn(CC(=O)Nc3ccc(Br)cc3)c2=O)c1 [4a, N-(4-Bromophenyl)-2-[5-(3-methoxybenzyl)-3,4-dimethyl-6-oxopyridazin-1(6H)-yl]acetamide] | – | –
2 | – | – | – | – | – | complete inactivity | 270 ± 25 | 130 ± 32 | 100 | complete inactivity | complete inactivity | 95 | 60 | – | COc1ccc(Cc2c(C)c(C)nn(CC(=O)Nc3ccc(Br)cc3)c2=O)cc1 [4b, N-(4-Bromophenyl)-2-[5-(4-methoxybenzyl)-3,4-dimethyl-6-oxopyridazin-1(6H)-yl]acetamide] | – | –
3 | – | – | – | – | 180 | – | 5400 ± 260 | – | – | – | – | – | 160 | 28.8 ± 5.2 | COc1cccc(Cc2c(-c3ccccc3)c(C)nn(CC(=O)Nc3ccc(Br)cc3)c2=O)c1 [4f, N-(4-Bromophenyl)-2-[5-(3-methoxybenzyl)-3-methyl-6-oxo-4-phenylpyridazin-1(6H)-yl]acetamide] | – | 95

Continued, molecule first:

Row | Structure (SMILES) | Ca2+ flux mFpr1-RBL efficacy (mouse Fpr1) [%] | Ca2+ flux FPR3-HL60 efficacy (FPR3) [%] | Ca2+ flux FPR2-HL60 efficacy (FPR2) [%] | Ca2+ flux FPR1-HL60 efficacy (FPR1) [%] | Ca2+ flux mFpr2-RBL efficacy (mouse Fpr2) [%] | Ca2+ flux mFpr1-RBL EC50 (mouse Fpr1) | EC50 (human neutrophils) [nM] | EC50 (FPR3) [nM] | Emax (FPR3) [%] | Ca2+ flux mFpr2-RBL EC50 (mouse Fpr2) | Ca2+ flux mouse neutrophils EC50 (mouse neutrophils) | Emax (FPR2) [%] | Emax (FPR1) [%] | EC50 (mouse Fpr2) [µM] | Ca2+ flux human neutrophils efficacy (human neutrophils) [%] | Ca2+ flux mouse neutrophils efficacy (mouse neutrophils) [%]
4 | CC1=NN(CC(=O)Nc2ccc(Br)cc2)C(=O)CC1C (racemic) [(±)-6a, (±)N-(4-Bromophenyl)-2-[3,4-dimethyl-6-oxo-5,6-dihydropyridazin-1(4H)-yl]acetamide] | 70 | 150 | 120 | 60 | – | – | – | – | – | – | – | – | – | – | 115 | –
5 | CC1=NN(CC(=O)Nc2ccc(Br)cc2)C(=O)CC1c1ccccc1 (racemic) [(±)-6b, (±)N-(4-Bromophenyl)-2-[3-methyl-6-oxo-4-phenyl-5,6-dihydropyridazin-1(4H)-yl]acetamide] | 60 | 120 | 110 | 90 | 220 | – | – | – | – | – | – | – | – | – | 75 | 160
